{"source": "the M2OR odorant receptor database", "data": [{"biological_target": "T1, OR1A1 (Homo sapiens) (UniProt Q9P1Q5)", "T1 sequence (whole entry)": "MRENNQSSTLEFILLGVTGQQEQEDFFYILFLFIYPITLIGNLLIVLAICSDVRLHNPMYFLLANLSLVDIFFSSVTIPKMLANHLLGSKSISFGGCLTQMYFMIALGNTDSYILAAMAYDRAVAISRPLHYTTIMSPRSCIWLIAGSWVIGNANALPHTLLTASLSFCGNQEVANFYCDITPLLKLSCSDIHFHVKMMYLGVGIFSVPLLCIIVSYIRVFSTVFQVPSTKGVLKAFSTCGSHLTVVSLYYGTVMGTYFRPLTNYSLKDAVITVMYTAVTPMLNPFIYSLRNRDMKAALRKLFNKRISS", "conditions": "stereoisomer not certain", "outline": "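Assay methods differ from source to source, frequently being transient luciferase assays in mammalian cell lines. For each receptor–molecule pair, the label responsive (active) applies when the original authors judged the measured signal statistically different from baseline, and non-responsive (inactive) applies otherwise.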", "values": [{"smiles": "CC=CC(=O)C1=C(C)CCCC1(C)C", "odorant receptor agonist call": "inactive"}, {"smiles": "C=CCOC(=O)CCCCCC", "odorant receptor agonist call": "active"}, {"smiles": "CCCCCCCCCC(=O)[O-].[H+]", "odorant receptor agonist call": "inactive"}, {"smiles": "CCCCC1CCC(=O)O1", "note": "(stereo unspecified)", "odorant receptor agonist call": "inactive"}, {"smiles": "COc1ccccc1", "odorant receptor agonist call": "inactive"}, {"smiles": "CCOC(=O)Cc1cccc(Br)c1", "odorant receptor agonist call": "active"}, {"smiles": "CCCC1CCCC(=O)O1", "note": "(stereo unspecified)", "odorant receptor agonist call": "inactive"}, {"smiles": "CCC(C(=O)O)c1ccccc1", "note": "(stereo unspecified)", "odorant receptor agonist call": "inactive"}, {"smiles": "CCC(S)C(C)=O", "note": "(stereo unspecified)", "odorant receptor agonist call": "inactive"}, {"smiles": "C=Cc1ccc(O)c(OC)c1", "odorant receptor agonist call": "inactive"}, {"smiles": "CCCCCCCC(=O)OCC", "odorant receptor agonist call": "inactive"}, {"smiles": "CC(C)=CCCC(C)CC(=O)O", "note": "(stereo unspecified)", "odorant receptor agonist call": "inactive"}, {"smiles": "CCOC(=O)c1ccccc1", "odorant receptor agonist call": "inactive"}, {"smiles": "CCOC(C)=O", "odorant receptor agonist call": "inactive"}, {"smiles": "CCCCCCCCC1CCC(=O)O1", "note": "(stereo unspecified)", "odorant receptor agonist call": "inactive"}, {"smiles": "CCC(=O)O", "odorant receptor agonist call": "inactive"}, {"smiles": "CCCCS", "odorant receptor agonist call": "inactive"}, {"smiles": "CCCCCCCC=CC=CC=O", "odorant receptor agonist call": "inactive"}, {"smiles": "CCCCCCCC1CCCC(=O)O1", "note": "(stereo unspecified)", "odorant receptor agonist call": "inactive"}, {"smiles": "CSSc1ccoc1C", "odorant receptor agonist call": "inactive"}, {"smiles": "Cc1nccnc1C", "odorant receptor agonist call": "inactive"}, {"smiles": "C=CC(C)(O)CCC=C(C)CCC=C(C)C", "note": "(stereo unspecified)", "odorant receptor agonist call": "active"}, {"smiles": "CCCCCC(=O)CC", "odorant receptor agonist call": "active"}, {"smiles": "C=CC(=C)CCC=C(C)C", "odorant receptor agonist call": "inactive"}, {"smiles": "CCC=CCCC=CC=O", "odorant receptor agonist call": "inactive"}, {"smiles": "CCCCCc1ccccn1", "odorant receptor agonist call": "active"}, {"smiles": "CCCCCC1CCC(=O)O1", "note": "(stereo unspecified)", "odorant receptor agonist call": "active"}, {"smiles": "CCCCOC(=O)C(C)OC(=O)CCC", "note": "(stereo unspecified)", "odorant receptor agonist call": "inactive"}, {"smiles": "CCCCC(CC)CCC(=O)O", "note": "(stereo unspecified)", "odorant receptor agonist call": "inactive"}, {"smiles": "CCCC(=O)OC", "odorant receptor agonist call": "inactive"}, {"smiles": "CCCC(=O)C(C)CC", "note": "(stereo unspecified)", "odorant receptor agonist call": "inactive"}, {"smiles": "CC(=O)OCCC(C)C", "odorant receptor agonist call": "inactive"}, {"smiles": "CCCCC1OC(=O)CC1C", "note": "(stereo unspecified)", "odorant receptor agonist call": "inactive"}, {"smiles": "CCCCCC=CC=O", "odorant receptor agonist call": "inactive"}, {"smiles": "CCCSSSCCC", "odorant receptor agonist call": "inactive"}, {"smiles": "CCCCCCCCCC(=O)OCC", "odorant receptor agonist call": "inactive"}]}]}
